# Data from article PMC3603146 (Nature structural & molecular biology, 2012).
# Changes are numbered by the printed parent chain. Names may count otherwise. Square brackets hold non-standard residues; d marks the D form. Peptide text beside a SMILES is read from it. Lys(Me3) = C[N+](C)(C)CCCC[C@H](N)C(=O)O
# B1: Flag-PHF1: Flag-tagged PHF1 stably expressed in mouse ES cells (protein, UniProt Q9Z1B8 1-559, looked up)
# PHD finger protein 1: MAQLPRLSRLGAPSLWDPASPAPTSGPRPRLWEGQDVLARWTDGLLYLGTIKKVDSAREVCLVQFEDDSQFLVLWKDISPAALPGEELLCCVCRSETVVPGNRLVSCEKCRHAYHQDCHVPRAPAPGEGEGASWVCRQCVFAIATKRGGALKKGPYARAMLGMKLSLPYGLKGLDWDAGHLSNRQQSYCYCGGPGEWNLKMLQCRSCLQWFHEACTQCLSKPLLYGDRFYEFECCVCRGGPEKVRRLQLRWVDVAHLVLYHLSVCCKKKYFDFDREILPFTSENWDSLLLGELSDTPKGERSSQLLSALNSHKDRFISGREIKKRKCLFGLHARTPPPVELLTGDGAPTSFPSGQGPGGGVSRPLGKRWRSEPEPLRRRQKGKVEELGPPTAAHSRHGSREQRALQASVSPPPPSPNQSYEGSSGYNFRPTDARCLPSSPIRMFASFHPSASTAGTSGDSEPPDRSPLGLHIGFPTDTPKSSPHSVTASSSSVPALTPGFSRHSPPSPLCRSLSPGTGGGVRGGVSYLSRGDPVRVLARRVRPDGSVQYLVEWGGGGIF
# modifications: Flag tag
# B2: wild type PHF1: full length hPHF1 expressed in HEK293T (HA-tag) or K562 cells (Flag) (protein, UniProt O43189 1-567, looked up)
# chain: MAQPPRLSRSGASSLWDPASPAPTSGPRPRLWEGQDVLARWTDGLLYLGTIKKVDSAREVCLVQFEDDSQFLVLWKDISPAALPGEELLCCVCRSETVVPGNRLVSCEKCRHAYHQDCHVPRAPAPGEGEGTSWVCRQCVFAIATKRGGALKKGPYARAMLGMKLSLPYGLKGLDWDAGHLSNRQQSYCYCGGPGEWNLKMLQCRSCLQWFHEACTQCLSKPLLYGDRFYEFECCVCRGGPEKVRRLQLRWVDVAHLVLYHLSVCCKKKYFDFDREILPFTSENWDSLLLGELSDTPKGERSSRLLSALNSHKDRFISGREIKKRKCLFGLHARMPPPVEPPTGDGALTSFPSGQGPGGGVSRPLGKRRRPEPEPLRRRQKGKVEELGPPSAVRNQPEPQEQRERAHLQRALQASVSPPSPSPNQSYQGSSGYNFRPTDARCLPSSPIRMFASFHPSASTAGTSGDSGPPDRSPLELHIGFPTDIPKSAPHSMTASSSSVSSPSPGLPRRSAPPSPLCRSLSPGTGGGVRGGVGYLSRGDPVRVLARRVRPDGSVQYLVEWGGGGIF
# modifications: full-length HA or Flag tag
# B3: W41A: PHF1 mutant impaired in H3K36me3 binding; HA-tagged, GFP-fusion or in Flag-PHF1-PRC2 complex according to the test (protein, UniProt O43189 1-567, looked up, variant W41A)
# PHD finger protein 1: B2 chain with W41A
# modifications: HA, GFP or Flag tag
# B4: Y47A: PHF1 mutant impaired in H3K36me3 binding; HA-tagged, GFP-fusion or in Flag-PHF1-PRC2 complex according to the test (protein, UniProt O43189 1-567, looked up, variant Y47A)
# PHD finger protein 1: B2 chain with Y47A
# modifications: HA, GFP or Flag tag
# Legend:
# PHF1 Tudor (WT) = PHF1 Tudor (WT) (Homo sapiens, UniProt O43189); assay: NMR 1H,15N HSQC titration of wild type PHF1 Tudor with histone peptides; assay type: binding; details: for NMR chemical shift / resonance perturbations in PHF1 Tudor: titration of unlabeled peptide into 15N-labeled wild type Tudor
# PHF1 Tudor W41A = PHF1 Tudor W41A (Homo sapiens, UniProt O43189, W41A); assay: NMR 1H,15N HSQC titration of PHF1 Tudor W41A mutant; assay type: binding; details: structure of the protein remained intact
# Summary of the method: (§1)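 Uniformly 15N-labeled mutant PHF1 Tudor (residues 14–87) was GST-purified from E. coli BL21(DE3) pLysS grown in 15NH4Cl M9 (0.5 mM IPTG), tag-cleaved and size-exclusion purified. 1H,15N HSQC spectra were recorded at 600 MHz (cryoprobe) with increasing concentrations of 12-mer histone tail peptides. Kd came from nonlinear least-squares fitting of normalized chemical shift changes versus peptide and protein concentration.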
# PHF1 Tudor Y47A = PHF1 Tudor Y47A (Homo sapiens, UniProt O43189, Y47A); assay: NMR 1H,15N HSQC titration of PHF1 Tudor Y47A mutant; assay type: binding; details: structure of the protein remained intact
# Summary of the method: as §1
# GST-fusion PHF1 Tudor = assay: Pull-down of GST-fusion PHF1 Tudor with biotinylated histone peptides; assay type: binding, human; details: biotinylated peptides (H3K4, H3K9, unmodified H3: residues 1–21; H3K27, H3K36: residues 21–44), 50 mM Tris pH 7.5, 150 mM NaCl, 0.05% Nonidet P-40; anti-GST western
# Summary of the method: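 GST-tagged human PHF1 Tudor (residues 14–87) expressed in E. coli BL21(DE3) pLysS with 0.5 mM IPTG induction, purified on glutathione beads, eluted with 0.05 M reduced glutathione, then size exclusion. The protein was incubated with C-terminally biotinylated peptides (me1/me2/me3 forms) plus streptavidin beads. Beads were washed five times in binding buffer, and bound protein was detected with HRP-conjugated anti-GST monoclonal.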
# XRCC1 = XRCC1 accumulation at single stranded breaks upon PARP1 inhibitor treatment; assay type: cell-based; details: low doses of radiation
# [1] = test system: poly (ADP-ribose) PAR polymer; assay: Poly; assay type: cell-based; details: Western analysis
# [2] = test system: Oct4, Nanog, HoxA4 and HoxA11 promoters, mouse ES cells; assay: ChIP of H3K27me3 in mouse ES cells expressing Flag-PHF1; assay type: cell-based; details: stably expressing Flag-PHF1 vs empty vector; H3K27me3 to total H3; two experiments
# Summary of the method: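 Mouse ES cells (ww6), grown on fibroblasts or with recombinant LIF, transduced with virus carrying pRTF vector (empty or Flag-PHF1); Flag-PHF1 clones selected. ChIP on 500 μg cross-linked chromatin with anti-H3 or anti-H3K27me3; qPCR with primers near the transcription start site. H3K27me3 expressed as ratio to total H3 to correct for nucleosome density; two separate ChIP experiments.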
# HEK293T cells = assay type: cell-based; details: HA-tagged PHF1, 48 hours after transfection, compared with empty vector
# Summary of the method: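 HEK293T cells were grown in DMEM with 10% FBS and penicillin/streptomycin. They were transiently transfected using polyethylenimine with full-length human PHF1 (C-terminal HA tag, pIRES2-EGFP; wild type, W41A or Y47A) or empty plasmid as negative control. Whole-cell lysates were collected 48 h post-transfection for Western blot with rabbit antibodies to HA, histone H3, H3K27me3 and H3K36me3.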
# [3] = test system: MYT1 promoter, HEK293T cells; assay: ChIP at the MYT1 promoter in HEK293T cells; assay type: cell-based; details: upon overexpression of PHF1; normalized to H3
# Summary of the method: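 HEK293T cells were transiently transfected with empty vector, wild-type HA-PHF1 or W41A/Y47A mutants, then fixed 48 h later (1×10^7 cells, 1% formaldehyde, 14 min, room temperature). Chromatin was sonicated to ~500 bp and immunoprecipitated with 4 μg antibody and Protein A magnetic beads. qPCR was run in triplicate with 7 MYT1 primer sets (−1680 to 866 around TSS). Fold-enrichment = IgG-subtracted %Input ÷ that of reference gene PCLB4. Data are mean ± SD of three biological replicates.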
# Sequence of PHF1 Tudor W41A (O43189 14-87 W41A): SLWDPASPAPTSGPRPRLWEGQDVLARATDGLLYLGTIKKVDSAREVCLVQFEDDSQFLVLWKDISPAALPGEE
# Sequence of PHF1 Tudor Y47A (O43189 14-87 Y47A): as the sequence (O43189 14-87 W41A) above, with A28W, Y34A counted along it
molecule,measurement,setting,value
CC(C)[C@H](NC(=O)CNC(=O)CNC(=O)[C@@H](NC(=O)[C@H](C)N)[C@@H](C)O)C(=O)N[C@@H](CCCC[N+](C)(C)C)C(=O)N[C@@H](CCCCN)C(=O)N1CCC[C@H]1C(=O)N[C@@H](Cc1c[nH]cn1)C(=O)N[C@@H](CCCNC(=N)N)C(=O)O [H3K36me3] (H-ATGGV[Lys(Me3)]KPHR-OH; N-terminus and C-terminus assumed),NMR chemical shift / resonance perturbations in PHF1 Tudor,PHF1 Tudor (WT),large chemical shift perturbations
same,effect of W41A substitution on binding to H3K36me3,PHF1 Tudor W41A,disrupted binding
same,effect of Y47A substitution on binding to H3K36me3,PHF1 Tudor Y47A,disrupted binding
same,association of PHF1 Tudor in pull-down,GST-fusion PHF1 Tudor,associated most strongly
C[C@H](N)C(=O)N[C@@H](CCCNC(=N)N)C(=O)N[C@H](C(=O)N[C@@H](CCCC[N+](C)(C)C)C(=O)N[C@@H](CCC(N)=O)C(=O)N[C@H](C(=O)N[C@@H](C)C(=O)N[C@@H](CCCNC(=N)N)C(=O)N[C@@H](CCCCN)C(=O)N[C@@H](CO)C(=O)N[C@H](C(=O)NCC(=O)O)[C@@H](C)O)[C@@H](C)O)[C@@H](C)O [H3K4me3],times weaker binding than H3K36me3 (trimethylated at other lysine residues),"PHF1 Tudor (WT); relative to H3K36me3, ITC or NMR (Fig. 3a)",~8 times
same,NMR chemical shift / resonance perturbations in PHF1 Tudor,PHF1 Tudor (WT),slightly different patterns of chemical shift changes
O=C(c1cc(Cc2n[nH]c(=O)c3ccccc23)ccc1F)N1CCN(C(=O)C2CC2)CC1 [AZD2281],accumulation of XRCC1 at single stranded breaks,XRCC1,loss of accumulation
same,poly (ADP-ribose) PAR polymer,[1],decrease in poly (ADP-ribose) PAR polymer
B1,H3K27me3 level at HoxA4 and HoxA11,[2],comparable H3K27me3 level
same,H3K27me3 signal at Oct4 and Nanog,[2],reproducible decrease of the H3K27me3 signal
B2,global level of H3K27me3,HEK293T cells,decrease in the global level of H3K27me3
same,H3K27me3 levels at MYT1,[3],substantially reduced
B3,global level of H3K27me3,HEK293T cells,no effect on the H3K27me3 level
B4,global level of H3K27me3,HEK293T cells,no effect on the H3K27me3 level
